Laboratory results published in publication PMC6105387 (Journal of clinical pharmacology, 2018).

Experiments:
[1] = Population pharmacokinetic model; format: in vivo, human
Procedure, shortened: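 Whole blood sampled 0–12 h post-dose and assayed by chemiluminescent microparticle immunoassay. Compartment models with first-order absorption; between-subject variability exponential, log-normal; categorical covariates as fractional change. Precision from 1000 bootstrap replicates (median, 95% percentile).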

[2] = metabolites excreted through the biliary route; cited from earlier work

- magnitude of BSV on CL/F ([1]; after inclusion of covariates): 37%
- magnitude of BSV on V/F ([1]; after inclusion of covariates): 76.7%
- Individual base model estimated apparent clearance CL/F, mean ([1]; extensive metabolizers (CEMCYP3A5)): 45.0 L/h
- Individual base model estimated apparent clearance CL/F, mean ([1]; intermediate metabolizers (CIMCYP3A5)): 29.5 L/h
- Individual base model estimated apparent clearance CL/F, mean ([1]; poor metabolizers (CPMCYP3A5)): 19.8 L/h
- magnitude of BSV on CL/F ([1]; before inclusion of covariates): 46.6%
- magnitude of BSV on V/F ([1]; before inclusion of covariates): 83.2%
- increase in CL/F compared to cPMCYP3A5 ([1]; cEMCYP3A5): ~2 fold
- Typical value of CL/F ([1]; cEMCYP3A5, final model): 44.3 L.hr^1
- increase in CL/F compared to cPMCYP3A5 ([1]; cIMCYP3A5): ~1.5 fold
- Typical value of CL/F ([1]; cIMCYP3A5, final model): 28.6 L.hr^1
- Typical value of CL/F ([1]; cPMCYP3A5, final model): 19.7 L.hr^1
- BSV CL/F - η1, between-subject variability, estimate ([1]; final model): 37.0 CV%
- BSV CLp/F - η3, between-subject variability, estimate ([1]; final model): 48.6 CV%
- BSV V/F - η2, between-subject variability, estimate ([1]; final model): 76.7 CV%
- BSV ka - η4, between-subject variability, estimate ([1]; final model): 69.4 CV%
- Lag time - θlag, estimate ([1]; final model): 0.828 h
- Residual variability, proportional error - ε1, estimate ([1]; final model): 9.00
- ka - θka, absorption rate, estimate ([1]; final model): 4.21 h⁻¹
- Vd/F ([1]; human, whole blood, oral): 234 L
- clearance ([1]; human, whole blood, oral, 2.5 mg): 328 mL/min
- clearance ([1]; human, whole blood, oral, 3.9 mg): 477 mL/min
- clearance ([1]; human, whole blood, oral, 5.7 mg): 738 mL/min
- BSV V/F - η2, bootstrap median ([1]; nonparametric bootstrap n=1000): 76.0 CV%
- BSV ka - η4, bootstrap median ([1]; nonparametric bootstrap n=1000): 68.6 CV%
- Lag time - θlag, bootstrap median ([1]; nonparametric bootstrap n=1000): 0.830 h
- Residual variability, proportional error - ε1, bootstrap median ([1]; nonparametric bootstrap n=1000): 8.90
- V/F - θV/F, bootstrap median ([1]; nonparametric bootstrap n=1000): 231 L
- Vp/F - θVp/F, bootstrap median ([1]; nonparametric bootstrap n=1000): 404 L
- ka - θka, bootstrap median ([1]; nonparametric bootstrap n=1000): 4.14 h⁻¹
- CL/F - θCL/F, bootstrap median ([1]; nonparametric bootstrap n=1000, poor metabolizers): 19.6 L/h
SMILES: C=CC[C@@H]1/C=C(\C)C[C@H](C)C[C@H](OC)[C@H]2O[C@@](O)(C(=O)C(=O)N3CCCC[C@H]3C(=O)O[C@H](/C(C)=C/[C@@H]3CC[C@@H](O)[C@H](OC)C3)[C@H](C)[C@@H](O)CC1=O)[C@H](C)C[C@@H]2OC [tacrolimus, Tacrolimus]
- parent drug remaining unchanged [2]: less than 1%
